Source: PubChem (The Scripps Research Institute Molecular Screening Center)
The list is not random: actives were taken first. Their share in the collection is about 1.6%.
HTRA1 inhibitor: blocks human HTRA1 serine peptidase; Q92743; recombinant HTRA1, FP-rhodamine activity-based probe, fluorescence polarization; inhibition, % at 5.96 µM; hit rate 0.5% among 340,000; in the data active = inhibition above about 36%;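 note: 0% = enzyme with DMSO and 100% = wells lacking enzyme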
SIAE inh: inhibitors of human sialic acid acetylesterase SIAE. hit rate 0.69% among 370,000. AID 1053197. SIAE FP-Rh probe binding, fluorescence polarization. inhibition, % at 9.66 µM. Q9HAT2;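 active = inhibition above a cutoff: mean of compounds within the control limits plus 3 SD of those, cut at about 17% in these data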;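 note: 0% = plate median of compound wells and 100% = probe without SIAE protein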
ABHD4 inh: inhibitors of mouse ABHD4; purified mABHD4, FP-Rh probe fluorescence polarization; inhibition, % at 8.92 µM; hit rate 0.54% among 370,000;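 active = inhibition exceeding the mean over every tested compound plus 3 SD, cut at about 30% in these data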;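 note: 0% = plate median of compound wells and 100% = S159A mutant with DMSO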
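Assay system: wild-type mouse ABHD4 protein; compound: single nominal dose of 8.92 µM, 0.89% DMSO final; schedule: 45 min + 60 min at 25 °C; measured by: FP readout, ex 525 nm / em 598 nm; evaluation: % inhibition of FP-Rh probe binding versus controls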
TCR CD3 inh: inhibitors of human TCR-CD3 interaction; AID 651800; hit rate 0.37% among 360,000; inhibition, % at 9.4 µM; TAMRA-labeled TCR probe fluorescence, biochemical; in the data active = inhibition above about 19%;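 note: recombinant mutant TCR 2C K166C tagged with TAMRA read by polarization; 0% = receptor in buffer alone and 100% = receptor with positive control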
DAGLB inhibitor: blocks human DAGLB lipase activity; HEK293T DAGLB membrane lysate, EnzChek fluorogenic substrate; inhibition, % at 5.17 µM; hit rate 0.059% among 340,000; AID 504411; in the data active = inhibition above about 34%;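 note: 0% = enzyme with vehicle and 100% = wells lacking enzyme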
Target sequence (Q8NCG7 whole entry, looked up): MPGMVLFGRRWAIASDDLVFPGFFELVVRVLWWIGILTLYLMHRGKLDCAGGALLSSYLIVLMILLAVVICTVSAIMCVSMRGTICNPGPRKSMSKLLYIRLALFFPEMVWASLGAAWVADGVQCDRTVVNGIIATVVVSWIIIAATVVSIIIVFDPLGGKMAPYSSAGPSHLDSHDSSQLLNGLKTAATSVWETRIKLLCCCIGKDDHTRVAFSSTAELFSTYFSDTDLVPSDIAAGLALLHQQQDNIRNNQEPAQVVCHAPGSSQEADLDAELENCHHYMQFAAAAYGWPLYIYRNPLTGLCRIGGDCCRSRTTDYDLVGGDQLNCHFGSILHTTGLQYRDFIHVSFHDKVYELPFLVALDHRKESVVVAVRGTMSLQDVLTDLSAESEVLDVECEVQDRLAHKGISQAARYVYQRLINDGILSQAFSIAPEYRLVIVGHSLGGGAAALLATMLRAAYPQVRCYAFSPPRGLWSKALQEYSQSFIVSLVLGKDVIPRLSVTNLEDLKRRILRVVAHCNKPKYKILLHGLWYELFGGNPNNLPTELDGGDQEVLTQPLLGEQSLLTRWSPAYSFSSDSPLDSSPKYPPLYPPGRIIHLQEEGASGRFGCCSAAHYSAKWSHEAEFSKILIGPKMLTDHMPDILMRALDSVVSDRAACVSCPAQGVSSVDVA
ABHD4 confirm: ABHD4 (mouse) inhibition, FP confirmation. inhibition, % at 8.92 µM. purified mABHD4, FP-Rh probe fluorescence polarization. hit rate 55% among 1,800. shares compounds with ABHD4 inh. AID 720658;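 active = mean inhibition across replicates above the hit cutoff set in the primary screen, cut at about 30% in these data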;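 note: 0% = wild-type ABHD4 with DMSO and 100% = catalytically dead S159A mutant with DMSO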
* marks the source's active call; other numbers are inactive results; · = no result given; ! = not confirmed by another sample.

SMILES	HTRA1 inhibitor	SIAE inh	ABHD4 inh	TCR CD3 inh	DAGLB inhibitor	ABHD4 confirm
NNc1nc2ccc(F)cc2s1	30	11	42*	7	1	26
Cc1ccccc1C(=O)N[C@H](C(=O)N1CCC[C@H]1C(=O)NCc1ccccc1)c1ccccc1	·	-1	3	7	·	·
CC(C)=C1C(=O)NN(c2ccc(C)c(Cl)c2)C1=O	34	12	37*	4	27	21
Cc1cccc(-c2cccc3c4c([nH]c23)[C@@H]2C[C@H](N(C)C(=O)Nc3ccccc3)[C@H]([C@H](C)O)CN2CC4)c1	·	-3	-3	·	·	·
CCc1ccc(Nc2ccc(C(=O)O)cc2[N+](=O)[O-])cc1	0	2	55*	7	14	69*
CCCCNc1c(-c2ccc(SC(C)CC)cc2)nc2ccccn12 (stereo not drawn)	-1	11	40*	4	-8	69*
COc1ccccc1NC(=O)c1ccccc1NC(=O)c1ccccn1	-22	-6	-4	-3	-11	·
C[C@@H](NC(=O)C[C@H]1CC[C@H]2[C@@H](COc3ccc(NC(=O)Nc4ccccc4)cc3C(=O)N2C)O1)c1ccccc1	·	1	13	·	·	·
CC(C)n1nnnc1C1(C)CSCC(=O)N1Cc1cccc(F)c1 (stereo not drawn)	·	-1	2	·	·	·
CSCC[C@@H](CO)NC(=O)[C@H]1O[C@@H](n2ccc(=O)[nH]c2=O)[C@H](O)[C@@H]1O	·	3	6	0	·	·
CN(C)c1ccc(N=c2sc3ccccc3n2C)cc1	17	-2	10	4	-15	·
O=C(c1ccc(F)cc1Cl)N1CCCC(c2nc(-c3cccs3)no2)C1 (stereo not drawn)	·	-2	1	·	·	·
CCOc1ccc(CSC(=N)N)cc1	1	5	0	0	-1	·
O=C1/C(=C/c2ccco2)SC(=S)N1CCC(=O)N1CCCCC1CCO (stereo not drawn)	27	3	30*	1	6	4
Cc1cc(C)cc(Nc2ccc(C(=O)O)cc2[N+](=O)[O-])c1	-1	-2	32*	-1	15	54*
CCOc1ccc(NC2=CC(=O)C(=O)c3ccccc32)cc1	25	13	32*	10	9	27
Cc1ccc(Nc2nc(-c3ccc(O)c(O)c3)cs2)nc1	·	13	42*	13	·	53*
COC(=O)C1=C(C)N(Cc2cccc(C(F)(F)F)c2)C(=NCC2CC2)NC1c1cccc(C(F)(F)F)c1 (stereo not drawn)	·	6	27	8	·	·
O=C1NCN(c2ccccc2)C12CCN(CCCC(c1ccc(F)cc1)c1ccc(F)cc1)CC2	-10	3	32*	-9	2	37*
CC1OC2CC(=O)OC2C2=C1C(=O)c1c(O)cccc1C2=O (stereo not drawn)	·	13	38*	8	·	35*
O=C(c1ccco1)N1CCN(c2nc3ccccc3n3nnnc23)CC1	-2	0	6	0	-2	·
Clc1ccccc1/C=N/NC1=Nc2cccc3cccc1c23	-7	0	1	0	2	·
N#Cc1c(Cl)nsc1NN	12	11	73*	-1	3	28
Cc1ccc2c(c1)c(Sc1ccccc1)c(CC(=O)O)n2C	1	2	30*	-2	9	35*
Oc1c(N=Nc2ccc(F)cc2)ccc2ccccc12	6	6	12	-9	26	·
SMILES	HTRA1 inhibitor	SIAE inh	ABHD4 inh	TCR CD3 inh	DAGLB inhibitor	ABHD4 confirm
COC(=O)COc1ccc(C2Nc3c(Cl)ccc(C(=O)O)c3C3C=CCC32)cc1 (stereo not drawn)	28	-7	36*	16	6	20
COc1cc(-c2nnc(SCC(=O)N3C(C)CCCC3C)o2)cc(OC)c1OC (stereo not drawn)	·	4	2	·	·	·
CC(C)(C)c1ccc(S(=O)(=O)Nc2noc3ccccc23)cc1	-1	5	30*	0	3	16
COC(=O)[C@]12C[C@H](CC(=O)NCC34CC5CC(CC(C5)C3)C4)C(=O)N(CCC3=CCCCC3)C1=C[C@H](C1CCCC1)O[C@@H]2C	·	1	4	·	·	·
Cc1cc(C)cc(NCc2cc3c(cc2[N+](=O)[O-])OCO3)c1	6	11	31*	9	4	14
CCc1ccccc1NC(=S)NNC(=O)c1ccccc1Cl	1	3	2	5	-2	·
CCCCCCCN(c1ccccc1)[C@@H]1C[C@H]2CCCC(=O)N3CC[C@@H](C1)[C@@H]23	-14	5	31*	-4	-8	53*
CCC(C)CNC(=O)CN1C(=O)C2CCCCN2C(=O)c2ccccc21 (stereo not drawn)	·	-1	-4	·	·	·
O=S1(=O)c2ccc(Br)cc2OC[C@@H](Cc2ccccc2)N1Cc1cn(CCC2OCCCO2)nn1	·	-1	3	·	·	·
CCCCNc1c([N+](=O)[O-])cc(C(=O)O)cc1[N+](=O)[O-]	-3	3	0	-4	1	·
COc1ccc(N2C(=O)CC(Nc3ccc(N4CCOCC4)cc3)C2=O)c(OC)c1 (stereo not drawn)	22	30*	49*	10	5	14
COc1ccc(NC(=O)c2sc(NC(=O)COc3ccccc3)nc2C)cc1	-5	-9	50*	-1	1	60*
Oc1cccc(Nc2c3ccccc3nc3ccccc23)c1	10	4	10	4	8	·
Oc1ccc(/C=N/N2CCN(C3c4ccccc4-c4ccccc43)CC2)cc1	5	1	-1	-1	-2	·
COc1ccc(CNCc2cc3c(cc2[N+](=O)[O-])OCO3)cc1	11	11	33*	10	-2	6
O[C@@H](c1cc(C(F)(F)F)nc2c(C(F)(F)F)cccc12)[C@H]1CCCCN1	12	-5	11	3	5	·
O=C(O)CCCN1C(=O)/C(=C/C=C/c2ccco2)SC1=S	26	8	43*	9	7	10
CCCCNc1c(-c2ccc(OC)c(SC(C)CC)c2)nc2ccc(C)cn12 (stereo not drawn)	-12	12	34*!	-5	-5	38*
Cc1ccc(NCc2cccc(B(O)O)c2)cc1	4	9	59*	-2	-3	61*
O=C(Cn1nnc(-c2ccccc2)n1)N/N=C/c1cccc([N+](=O)[O-])c1	-1	5	-2	9	-1	·
COc1ccc2nc3cc(Cl)ccc3c(Nc3cc(CN4CCCC4)c(O)c(CN4CCCC4)c3)c2n1	·	15	37*	7	·	31*
CN(C)CCOC(=O)COc1ccc(Cl)cc1	8	4	62*	5	1	-4
Cc1cc(NN=Cc2ccccn2)nc2ccccc12	·	2	43*	-4	·	27
COc1ccc(/C=C2\CC3(OC(=O)C4CCCC4)CCCN2C3)cc1 (stereo not drawn)	·	-2	3	·	·	·
CCOc1cc([N+](=O)[O-])cc(/C=C2/NC(=O)N(Cc3ccccc3F)C2=O)c1O	27	-6	31*	-3	25	54*
COc1ccccc1CNC(=O)NNC(=O)CCn1nc(C)c([N+](=O)[O-])c1C	·	-11	-1	·	·	·
CCCCn1c(N)c(N(CC(C)C)C(=O)C2CCCO2)c(=O)[nH]c1=O (stereo not drawn)	3	0	32*	6	0	-4
